Reference: ChEMBL document CHEMBL1154326 (J Med Chem, 2009)

Key:
[1] = biological target: T1, Histamine H2 receptor (Homo sapiens, UniProt P25021); assay: Antagonist activity at human histamine H2 receptor expressed in Sf9 cells coexpressing GsalphaS protein by steady-state GTPase assay; format: functional
In short: (§1)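 Antagonist-mode steady-state GTPase assay in Sf9 membranes: H1R coexpressed with RGS4; H2R as GsαS fusion; H3R coexpressed with Giα2/Gβ1γ2/RGS4; H4R as RGS19 fusion with Giα2/Gβ1γ2. […] MgCl2: H1R/H2R 1.0 mM, H3R/H4R 5.0 mM; H4R plus 100 mM NaCl. [γ-32P]GTP hydrolysis measured over 20 min at 25 °C. pKB from nonlinear sigmoidal fits; duplicate runs.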

[2] = biological target: T2, Histamine H4 receptor (Homo sapiens, UniProt Q9H3N8); assay: Antagonist activity at human histamine H4 receptor expressed in Sf9 cells coexpressing RGS19 protein by steady-state GTPase assay; format: functional; in short: as §1
[3] = biological target: T1, Histamine H2 receptor; assay: Antagonist activity at human histamine H2 receptor expressed in Sf9 cells coexpressing GsalphaS protein by steady-state GTPase assay
[4] = biological target: Histamine H3 receptor (Homo sapiens, UniProt Q9Y5N1); assay: Antagonist activity at human histamine H3 receptor expressed in Sf9 cells coexpressing Gialpha-2-Gbeta-1-gamma-2 and RGS4 proteins protein by steady-state GTPase assay; format: functional; in short: as §1
[5] = biological target: T1, Histamine H2 receptor; assay: Agonist activity at human histamine H2 receptor expressed in Sf9 cells coexpressing GsalphaS protein by steady-state GTPase assay; format: functional
In short: (§2)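 Sf9 membranes (10-20 μg protein/tube), washed and resuspended in 10 mM Tris-HCl pH 7.4. H2R as hH2R-GsαS fusion; H3R coexpressed with Giα2, Gβ1γ2, RGS4; H4R as hH4R-RGS19 fusion with Giα2, Gβ1γ2. Buffer: 50 mM Tris/HCl pH 7.4, MgCl2 (H2R 1.0 mM; H3R/H4R 5.0 mM), 100 μM EDTA, 100 μM ATP, 100 nM GTP, 100 μM AppNHp, creatine phosphate/kinase, 0.2% BSA; H4R plus 100 mM NaCl.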

[6] = biological target: Histamine H1 receptor (Homo sapiens, UniProt P35367); assay: Antagonist activity at human histamine H1 receptor expressed in Sf9 cells coexpressing RGS4 by steady-state GTPase assay; format: functional; in short: as §1
[7] = biological target: T2, Histamine H4 receptor; assay: Agonist activity at human histamine H4 receptor expressed in Sf9 cells coexpressing RGS19 protein by steady-state GTPase assay; format: functional; in short: as §2
[8] = biological target: T2, Histamine H4 receptor; conditions: Sf9

Histamine H1 receptor, sequence (P35367 whole entry): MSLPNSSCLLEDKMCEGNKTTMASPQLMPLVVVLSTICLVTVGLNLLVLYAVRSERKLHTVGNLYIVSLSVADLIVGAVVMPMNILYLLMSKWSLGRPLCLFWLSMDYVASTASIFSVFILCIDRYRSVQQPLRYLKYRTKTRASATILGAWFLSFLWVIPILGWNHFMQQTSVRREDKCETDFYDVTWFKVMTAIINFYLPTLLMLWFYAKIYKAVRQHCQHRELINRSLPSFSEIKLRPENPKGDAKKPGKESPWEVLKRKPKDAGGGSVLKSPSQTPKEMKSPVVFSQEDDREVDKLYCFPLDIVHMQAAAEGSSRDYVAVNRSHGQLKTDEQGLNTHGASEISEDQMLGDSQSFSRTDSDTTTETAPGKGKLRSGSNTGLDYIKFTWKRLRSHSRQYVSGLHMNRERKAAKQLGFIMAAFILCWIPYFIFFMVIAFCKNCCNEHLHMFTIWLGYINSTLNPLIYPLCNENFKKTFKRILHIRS
T1 sequence (P25021 whole entry, the tested form may be a part): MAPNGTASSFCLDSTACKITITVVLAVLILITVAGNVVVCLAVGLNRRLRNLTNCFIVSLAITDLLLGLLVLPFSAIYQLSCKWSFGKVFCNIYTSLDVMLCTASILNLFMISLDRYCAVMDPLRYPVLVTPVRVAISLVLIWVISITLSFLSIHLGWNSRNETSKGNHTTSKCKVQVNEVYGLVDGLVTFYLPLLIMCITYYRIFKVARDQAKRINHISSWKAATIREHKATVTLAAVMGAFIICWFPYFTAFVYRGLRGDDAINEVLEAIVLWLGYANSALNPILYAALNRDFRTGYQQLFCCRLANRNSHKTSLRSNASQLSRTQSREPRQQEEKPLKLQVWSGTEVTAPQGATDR
T2 sequence (Q9H3N8 whole entry): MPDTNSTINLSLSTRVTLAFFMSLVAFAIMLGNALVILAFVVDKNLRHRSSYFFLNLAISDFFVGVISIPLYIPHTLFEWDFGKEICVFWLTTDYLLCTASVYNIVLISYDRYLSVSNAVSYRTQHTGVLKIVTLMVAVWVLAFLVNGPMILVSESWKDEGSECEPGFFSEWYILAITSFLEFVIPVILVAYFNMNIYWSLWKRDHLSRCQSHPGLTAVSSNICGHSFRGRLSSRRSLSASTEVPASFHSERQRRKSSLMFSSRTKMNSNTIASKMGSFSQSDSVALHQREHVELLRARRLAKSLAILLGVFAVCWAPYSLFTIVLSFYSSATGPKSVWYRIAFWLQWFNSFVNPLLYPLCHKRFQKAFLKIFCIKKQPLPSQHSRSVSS
Histamine H3 receptor, sequence (Q9Y5N1 whole entry): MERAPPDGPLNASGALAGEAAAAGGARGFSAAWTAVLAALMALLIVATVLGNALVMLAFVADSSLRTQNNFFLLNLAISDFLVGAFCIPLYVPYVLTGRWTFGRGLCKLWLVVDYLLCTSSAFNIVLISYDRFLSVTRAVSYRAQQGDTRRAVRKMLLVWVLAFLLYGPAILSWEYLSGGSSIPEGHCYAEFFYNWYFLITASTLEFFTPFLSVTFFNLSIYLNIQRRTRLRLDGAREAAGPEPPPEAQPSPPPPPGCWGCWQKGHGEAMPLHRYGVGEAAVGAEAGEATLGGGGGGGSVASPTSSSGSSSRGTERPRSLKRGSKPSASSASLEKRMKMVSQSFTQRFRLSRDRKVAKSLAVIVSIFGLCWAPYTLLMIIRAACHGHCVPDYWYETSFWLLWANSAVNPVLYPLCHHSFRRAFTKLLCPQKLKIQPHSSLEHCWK

Compound | pKb [1] | pKb [2] | pKb [4] | also measured
N#C/N=C(\N)NCCCCc1c[nH]cn1 | < 5 | – | – | –
N#C/N=C(\NCCc1c[nH]cn1)NCCc1c[nH]c2ccccc12 | – | < 5 | – | pKb [3]: < 5
N#C/N=C(/NCCCCc1c[nH]cn1)NCCC(c1ccccc1)c1ccccc1 | 5 | 5.6 | – | –
NC(=O)/N=C(/NCCCCc1ccccc1)NCCCc1c[nH]cn1 | – | 6.33 | 6.51 | –
CC(C)N/C(=N/C#N)NCCCCCc1c[nH]cn1 | 5.57 | 6.25 | 6.47 | –
NC(=O)N=C(NCCCCc1c[nH]cn1)NCCCc1ccccc1 | – | – | – | EC50 [5]: 437 nM
CC(C)CN/C(=N\C#N)NCCCCCc1c[nH]cn1 | < 5 | 6.51 | 6.57 | –
N#C/N=C(/NCCCCc1c[nH]cn1)NCCCc1ccncc1 | 5.11 | – | 6.11 | –
NC(=O)/N=C(/NCCCc1ccccc1)NCCCc1c[nH]cn1 | – | 6.77 | 6.23 | pKb [6]: < 5
CC(CCN/C(=N\C#N)NCCCCc1c[nH]cn1)c1ccccc1 (configuration not stated) | < 5 | – | 6.19 | pKb [6]: < 5
N#C/N=C(/NCCCCc1c[nH]cn1)NCCCc1ccc(F)cc1 | 5.28 | 6.59 | 6.11 | –
N#C/N=C(/NCCCC1CCCCC1)NCCc1c[nH]cn1 | – | 5.57 | – | –
N#C/N=C(/NCCCCc1c[nH]cn1)NCCCC1CCCCC1 | < 5 | 6.35 | 5.82 | –
N=C(NCCCc1c[nH]cn1)NS(=O)(=O)CCc1ccccc1 | – | 5.85 | 6.57 | EC50 [5]: 12000 nM
N#CNC(=NCCc1cnc[nH]1)NCCCC1CCCCC1 | – | – | – | EC50 [5]: 3890 nM
N#C/N=C(\NCCSc1ccccc1)NCCc1c[nH]cn1 | < 5 | 5.05 | – | –
NC(=O)NC(=NCCCc1cnc[nH]1)NCCCCc1ccccc1 | – | – | – | EC50 [5]: 380 nM
N#C/N=C(/NCCCCc1ccccc1)NCCc1c[nH]cn1 | < 5 | – | – | EC50 [7]: > 10000 nM; pKb [3]: < 5
Cc1ccc(S(=O)(=O)NC(=N)NCCCc2c[nH]cn2)cc1 | – | 5.85 | 6.11 | EC50 [5]: 12000 nM; pKb [6]: < 5
N#C/N=C(/NCCCCc1c[nH]cn1)NCCCc1ccccc1 | 5.25 | – | 5.64 | pKb [6]: < 5
CCN/C(=N\C#N)NCCCCc1c[nH]cn1 | < 5 | – | 5.54 | EC50 [7]: 708 nM; pKb [6]: < 5
N#C/N=C(\NCCCCCc1c[nH]cn1)NCCSc1ccccc1 | 5.21 | 6.85 | 6.74 | –
CC(C)CN/C(=N\C#N)NCCCCc1c[nH]cn1 | < 5 | – | 5.47 | EC50 [7]: 120 nM; pKb [6]: < 5
N#C/N=C(/NCCCCc1c[nH]cn1)NCCc1ccccc1 | 5 | – | 5.82 | EC50 [7]: 1100 nM
N/C(=N/CCc1ccc(I)cc1)SCCCc1cnc[nH]1 | – | – | – | Kinact [8]: 13 nM
N#C/N=C(/NCCCCc1c[nH]cn1)NCCc1c[nH]c2ccccc12 | < 5 | 5.8 | 6.77 | –
N#C/N=C(/NCCCCc1c[nH]cn1)NCCCc1ccccn1 | 5.48 | – | 5.89 | EC50 [7]: 575 nM
